SMILES strings stand for the structures. pIC50: −log10 of the molar value. Where only a bound is given, the exact number is not on record here.

A short description of data set [1]: Antiaggregatory activity in human platelets assessed as inhibition of thrombin-induced platelet aggregation preincubated for 3 mins before thrombin challenge by turbidimetry analysis. The format is functional, cell-based. The procedure, abridged: (§1)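 Washed platelets from ACD-anticoagulated blood of drug-free healthy volunteers, resuspended at 3 × 10⁸/ml in Tyrode's solution with Ca²⁺ 2 mM, glucose 11.1 mM and BSA 3.5 mg/ml. Platelets were stirred at 1200 rpm and 37 °C for 3 min with DMSO (0.5%, vehicle) or compound, then the inducer was added. Aggregation was read by light-transmission aggregometry. IC50 is the mean of two independent experiments (TPA lines n = 3).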

The subject of data set [2] is MDA-MB-231. The experiment in a line: Cytotoxicity against human MDA-MB-231 cells after 72 hrs by MTT assay. Format: functional, cell-based. The settings on record: MDA-MB-231, 72 h. The procedure, abridged: (§2)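 MDA-MB-231 breast cancer or HBL-100 non-malignant breast epithelial cells: freshly trypsinized cells seeded at 8000 per well, with compound added from DMSO-diluted stock. After 72 h, attached cells were given MTT (0.5 mg/mL, 1 h) and solubilized in DMSO.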

In data set [3] the test system is MDA-MB-231. The experiment in a line: Cytotoxicity against human MDA-MB-231 cells at 20 uM after 72 hrs by MTT assay. The format is functional. Particulars: MDA-MB-231, 72 h.
A short description of data set [4]: Antiaggregatory activity in human platelets assessed as inhibition of collagen-induced platelet aggregation preincubated for 3 mins before collagen challenge by turbidimetry analysis. Format: functional, cell-based. The procedure, abridged:
as §1

For data set [5], the system named is HBL-100. The data set is described as follows: Cytotoxicity against human HBL100 cells at 20 uM after 72 hrs by MTT assay. The settings on record: HBL-100, 72 h. The format is functional.
In data set [6] the test system is HBL-100. The data set is described as follows: Cytotoxicity against human HBL100 cells after 72 hrs by MTT assay. The format is functional, cell-based. Particulars: HBL-100, 72 h. The procedure, abridged:
as §2

Data set [7] is described as follows: Antiaggregatory activity in human platelets assessed as inhibition of TPA-induced platelet aggregation preincubated for 3 mins before TPA challenge by turbidimetry analysis. The format is functional, cell-based. In short, it runs like this:
as §1

Data set [8] can be described thus: Antiaggregatory activity in human platelets assessed as inhibition of A23187-induced platelet aggregation preincubated for 3 mins before A23187 challenge by turbidimetry analysis. The format is functional, cell-based. The procedure, abridged: as §1
Data set [9] has as its system Integrin alpha-IIb/beta-3 (Homo sapiens). The experiment in a line: Inhibition of glycoprotein 2b/3a activation in human platelets assessed as inhibition of thrombin-induced PAC-1 binding preincubated for 3 mins before thrombin challenge after 15 mins by flow cytometry. The settings on record: 0.25 h.

In the case of `COc1cc(/C=C/[N+](=O)[O-])ccc1OC(=O)c1ccc(F)c(F)c1F`, the pIC50 in [1] was 4.64; in data set [2] it was less than 4.70; in [4], 5.57; in [6], less than 4.70. Moreover, the inhibition at 20 µM came to 3.7% in [3] and 1.1% in data set [5].

For `COc1cc(/C=C/[N+](=O)[O-])ccc1OC(=O)c1cccc(C(F)(F)F)c1`, the pIC50 in data set [1] is 5.48; in [2] it was less than 4.70; in data set [4], 5.77; in [6], less than 4.70. Also, the inhibition at 20 µM in [3] was determined as 34.9%; in [5], 12.5%.

In the case of `COc1cc(/C=C/[N+](=O)[O-])ccc1OC(=O)c1ccc(Cl)cc1Cl`, the pIC50 in data set [1] was 6.15; in data set [2] it was less than 4.70; in data set [4], 6.15; in data set [6], less than 4.70. Moreover, the inhibition at 20 µM in data set [3] was -0.1%; in data set [5] it was 9.9%.

For `O=[N+]([O-])/C(O)=C/c1ccccc1`, the pIC50 in [1] was 4.45; in [2], 4.86; in data set [4] it was 5.11; in [6], less than 4.70. In addition, the inhibition at 20 µM is 21.2% in data set [3] and 34.9% in data set [5].

Take `COc1cc(/C=C/[N+](=O)[O-])ccc1OC(=O)c1ccccc1C(F)(F)F`: the pIC50 in [1] is 5.60; in [2], less than 4.70; in [4] it was 5.89; in data set [6], less than 4.70. Also, the inhibition at 20 µM turned out to be 20.4% in data set [3] and 2.4% in data set [5].

As to `COc1cc(/C=C/[N+](=O)[O-])ccc1OC(=O)c1ccc(F)cc1F`, the negative-log IC50 (pIC50) was 5.52 in [1], less than 4.70 in data set [2], 5.70 in [4] and less than 4.70 in data set [6]. Further, the inhibition at 20 µM in data set [3] was 18.5%; in data set [5], 16%.

For the compound `COc1cc(/C=C/[N+](=O)[O-])ccc1OC(=O)c1ccc(C)cc1`, the pIC50 was 5.57 in data set [1], less than 4.70 in data set [2], 5.70 in data set [4] and less than 4.70 in data set [6]. Besides, the inhibition at 20 µM stood at 7.9% in data set [3] and 8% in data set [5].

Regarding `COc1cc(/C=C/[N+](=O)[O-])ccc1OC(=O)c1cccc(Cl)c1Cl`, the pIC50 in data set [7] was 5.28; in data set [1] it was 6.15; in [8], 5.48; in data set [2] it was less than 4.70; in data set [4], 6.22; in data set [6], less than 4.70. The Activity entry in [9] is reported as “Dose-dependent effect”. Besides, the inhibition at 20 µM in data set [3] was -4.9%; in [5] it was 11.5%.

As to `COc1cc(/C=C/[N+](=O)[O-])ccc1OC(=O)c1ccc(C(C)(C)C)cc1`, the pIC50 in [7] is 5.46; in [1], 6.22; in [8], 5.96; in data set [2], less than 4.70; in data set [4], 6.22; in [6], less than 4.70. The Activity result in data set [9] was “Dose-dependent effect”. Moreover, the inhibition at 20 µM in data set [3] is 2.5%; in data set [5], -2.1%.

On to `COc1cc(/C=C/[N+](=O)[O-])ccc1OC(=O)c1ccc(Cl)c(Cl)c1`, for which the pIC50 is 6.00 in [1], less than 4.70 in data set [2], 5.74 in data set [4] and less than 4.70 in data set [6]. Besides, the values for the inhibition at 20 µM in data set [3] and in data set [5] were 9.4% and 15.2%, respectively.

As for `COc1cc(/C=C/[N+](=O)[O-])ccc1OC(=O)c1ccc(F)c(F)c1`, the pIC50 in data set [1] was 5.54; in data set [2], less than 4.70; in data set [4], 5.96; in [6] it was less than 4.70. Further, the figures for the inhibition at 20 µM in data set [3] and in data set [5] were 22.1% and 0.5%, respectively.

The record behind these values is ChEMBL document CHEMBL1268838, “The synthesis and biologic evaluation of anti-platelet and cytotoxic β-nitrostyrenes” (Bioorg Med Chem, 2010).
